Data taken from PMC11542020 (Blood Cancer Journal, 2024).
Where two headings read alike, the source gives them in different places.

Tests used:
B-ALL PDXs = assay: Ex vivo cytotoxicity assay; assay type: cell-based, human
Outline: (§1)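 Patient-derived xenograft leukemia cells were cultured ex vivo in AIM V medium at a density optimized for each xenograft (1–5 × 10⁶ cells per mL). ALL-11 cells were lentivirally transduced with AKR1C3 or with empty vector. Viability was read by resazurin or CellTiter-Glo. IC₅₀ was interpolated from nonlinear regression curves, with three biological experiments.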

T-ALL PDXs = assay: Ex vivo cytotoxicity assay; assay type: cell-based, human
Outline: as §1

ALL-11/AKR1C3 [1] = assay: Ex vivo cytotoxicity assay on ALL-11 PDX overexpressing AKR1C3; assay type: cell-based; conditions: Homo sapiens, 48 h
Outline: as §1

ALL-11/EV [2] = assay: Ex vivo cytotoxicity assay on ALL-11 PDX empty vector; assay type: cell-based; conditions: Homo sapiens, 48 h
Outline: as §1

[3] = ACHM-025 pharmacokinetic analysis of murine plasma; assay type: in vivo; conditions: female, NSG, mouse, ip, 25 mg/kg, across the dose levels 5, 10, 25 mg/kg IP
[4] = ACHM-025 pharmacokinetic analysis of murine brain; assay type: in vivo; conditions: female, NSG, mouse, intraperitoneal, 25 mg/kg
Plasma protein binding [5] = assay type: in vitro ADME; conditions: mouse
Plasma protein binding [6] = assay type: in vitro ADME; conditions: human
[7] = ACHM-025 tolerability in naïve immunodeficient mice; assay type: in vivo, mouse; conditions: 25 mg/kg via IP weekly ×3
T-ALL PDX (ALL-31) [8] = assay: In vivo efficacy, conventional study, T-ALL PDX ALL-31 in NSG mice; design: species or system human; conditions: 25 mg/kg IP Days 0, 7, 14
T-ALL PDX (ALL-8) [9] = assay: In vivo dose response study, conventional, T-ALL PDX ALL-8 in NSG mice; design: species or system human
25 T-ALL PDXs = assay: In vivo single mouse trial; design: species or system human; conditions: 25 mg/kg IP Days 0, 7, 14
ALL-11/AKR1C3 [10] = assay: In vivo efficacy against ALL-11/AKR1C3 in mice; design: species or system human; conditions: 25 mg/kg IP Days 0, 7, 14
Outline: (§2)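 Mice engrafted with the patient-derived xenograft were dosed IP and their peripheral blood % human CD45⁺ was monitored. An event was defined as huCD45⁺ >25% in PB. Event-free survival of treated and vehicle cohorts was compared as T-C and T/C. Studies used either n = 6 mice per treatment or single-mouse testing (n = 1).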

ALL-11/EV [11] = assay: In vivo efficacy against ALL-11/EV in mice; design: species or system human; conditions: 25 mg/kg IP Days 0, 7, 14
Outline: as §2

T-ALL PDX (ALL-8) [12] = assay: In vivo consolidation therapy comparison, ALL-8 in NSG mice; design: species or system human
Outline: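 ALL-8-engrafted mice received test compound 5 mg/kg IP on Days 0 and 7, alone or with Ara-C and 6-mercaptopurine (each 12.5 mg/kg IP, Days 0–4 and 7–11). Comparators were cyclophosphamide (75 mg/kg IP, Days 0 and 7) and vehicle. Human CD45⁺ in PB was tracked over time. At Day 28, or at event for vehicle, PB, BM and spleen were assessed as % huCD45⁺ of mouse CD45⁺ (3 mice).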

T-ALL PDX (ALL-8) [13] = assay: In vivo relapsed/refractory therapy comparison; design: species or system human
T-ALL PDX (ALL-8) [14] = assay: Histopathologic analysis of mouse skull and brain to assess tumor burden; assay type: in vivo, human; conditions: 10 mg/kg IP Days 0, 7, 14
T-ALL PDX (ALL-8) [15] = assay: Minimal residual disease; assay type: in vivo, human; conditions: not within the quantitative range of the assay
[16] = Preliminary tolerability studies in cynomolgus monkeys; assay type: in vivo, cynomolgus monkey
T-ALL PDX (ALL-8) [17] = conditions: OBI-3424 2.5 mg/kg, PR-104 200 mg/kg; cited from earlier work
T-ALL PDX (ALL-31) [18] = conditions: OBI-3424 2.5 mg/kg, PR-104 200 mg/kg; cited from earlier work
[19] = ACHM-025 10 mg/kg IP Days 0, 7, 14, nelarabine 125 mg/kg IP Days 0–4, 14–18, alone or combined

For `CN1CCN(S(=O)(=O)c2cc([N+](=O)[O-])ccc2N(CCOS(C)(=O)=O)CCOS(C)(=O)=O)CC1` [ACHM-025, ((2-((4-methylpiperazin-1-yl)sulfonyl)-4-nitrophenyl)azanediyl)bis(ethane-2,1-diyl) dimethanesulfonate], the IC50 (B-ALL PDXs; Homo sapiens, 48 h, read-out: Median IC50, median of 6 B-ALL PDXs, 48 h) was 840 nM, the IC50 (T-ALL PDXs; Homo sapiens, 48 h, read-out: Median IC50, median of 6 T-ALL PDXs, 48 h) was 29 nM and the IC50 (ALL-11/AKR1C3 [1]) was 13.1 nM. For the same compound, the IC50 (ALL-11/EV [2]) was 1260 nM, the Cmax ([3]; Cmax) was 1600 to 9300 nM and the AUC(0-inf) ([3]; total plasma exposure (AUC0-inf)) was 0.5 to 3.3 µM·h. It also gave a concentration at 0.25 h [4] of 140 nM, a fraction unbound at 5 µmol/L (Plasma protein binding [5]) of 0.569 and a fraction unbound at 5 µmol/L (Plasma protein binding [6]) of 0.646. For the same compound, the Tolerability [7] was “well tolerated”, the “Median EFS” value (T-ALL PDX (ALL-31) [8]) was over 332 days and the “human leukemia cells in the murine peripheral blood (PB)” value (T-ALL PDX (ALL-31) [8]) was under 1%. The “mice that did not relapse over the >300-day observation period following the last treatment” value (T-ALL PDX (ALL-31) [8]) was 3 out of 5, the “time for which human leukemia cells in PB <1% was maintained” value (T-ALL PDX (ALL-31) [8]) was 10 consecutive weeks and the ORM (T-ALL PDX (ALL-8) [9]; 10 mg/kg IP Days 0, 7, 14) was “MCRs”. The ORM (T-ALL PDX (ALL-8) [9]; 15 mg/kg IP Days 0, 7, 14) was “MCRs”, the ORM (T-ALL PDX (ALL-8) [9]; 25 mg/kg IP Days 0, 7, 14) was “MCRs” and the “mice with no detectable human leukemia cells in the PB at 250 days after the last treatment” value (T-ALL PDX (ALL-8) [9]; 25 mg/kg IP Days 0, 7, 14) was 5 out of 6. For the same compound, the “human leukemia cells in the PB, BM, spleen, kidney or liver at Day 28” value (T-ALL PDX (ALL-8) [9]; any of the three doses (10, 15 or 25 mg/kg)) was “no detectable human leukemia cells”, the “PDXs that did not reach event during the 250 day monitoring period following the final treatment” value (25 T-ALL PDXs) was 7/25 and the “Treated EFS” value (ALL-11/AKR1C3 [10]) was 104 days. The “Treated EFS” value (ALL-11/EV [11]) was 49.1 days, the “human leukemia levels in the PB, BM and spleen at Day 28” value (T-ALL PDX (ALL-8) [12]; ACHM-025 5 mg/kg IP Days 0, 7) was “undetectable levels” and the “human leukemia cells in the murine PB” value (T-ALL PDX (ALL-8) [12]; ACHM-025 5 mg/kg IP Days 0, 7, for six consecutive weeks) was under 1%. The “human leukemia cells in the BM at Day 28 by flow cytometry” value (T-ALL PDX (ALL-8) [13]) was “no detectable human leukemia cells”, the “EFS (median event free survival)” value (T-ALL PDX (ALL-8) [13]; [19]) was 207 days and the ORM (T-ALL PDX (ALL-8) [13]; [19]) was “MCRs”. The T-C (T-ALL PDX (ALL-8) [13]; [19]) was 198 days, the T/C (T-ALL PDX (ALL-8) [13]; [19]) was 22.5 days and the “leukemic infiltration of the calvarial bone marrow at Day 28 (H&E, TdT)” value (T-ALL PDX (ALL-8) [14]) was “no observable leukemic infiltration”. The “MRD in BM samples at Day 28 (PCR-based assay)” value (T-ALL PDX (ALL-8) [15]) was “MRD positive”, the single dose-limiting toxicity ([16]; 0.6 mg/kg) was “neutropenia” and the “all other hematological, clinical chemistry, urinalysis and histopathology parameters” value ([16]; 2.0 mg/kg, the highest dose tested) was “within normal range”. The well tolerated doses ([16]; preliminary studies) was at most 0.5 mg/kg.
In the case of `COc1nc(N)nc2c1ncn2[C@@H]1O[C@H](CO)[C@@H](O)[C@@H]1O` [Nelarabine, nelarabine, reference compound], the “EFS (median event free survival)” value (T-ALL PDX (ALL-8) [13]; [19]) is reported as 28.4 days, the T-C (T-ALL PDX (ALL-8) [13]; [19]) is reported as 19.1 days and the T/C (T-ALL PDX (ALL-8) [13]; [19]) is reported as 3.1 days. The “human leukemia levels in the PB, BM or spleen at Day 28” value (T-ALL PDX (ALL-8) [13]; nelarabine 125 mg/kg IP Days 0–4, 14–18) was “did not significantly decrease”.
For `CS(=O)(=O)OCCN(CCBr)c1c(C(=O)NCCOP(=O)(O)O)cc([N+](=O)[O-])cc1[N+](=O)[O-]` [PR-104], the “delay of leukemia progression” value (T-ALL PDX (ALL-8) [17]) is given as 54.3 days and the “delay of leukemia progression” value (T-ALL PDX (ALL-31) [18]) is given as 44.4 days.
In the case of `CS(=O)(=O)OCCN(CCBr)c1c(C(=O)NCCO)cc([N+](=O)[O-])cc1[N+](=O)[O-]` [PR-104A, reference compound], the IC50 (B-ALL PDXs; read-out: Median IC50, median of B-ALL PDXs) is reported as 26600 nM and the IC50 (T-ALL PDXs; read-out: Median IC50, median of T-ALL PDXs) is reported as 1800 nM.
